Measurements gathered from unrelated publications.
Protocols differ between the studies behind these lines.
Target: Tyrosine-protein kinase SYK (SYK, Homo sapiens, UniProt P43405)

For `CCCOc1ccc([C@H]2[C@H](C(=O)O)[C@@H](c3ccc4c(c3)OCO4)CN2CC(=O)Nc2c(CC)cccc2CC)cc1`, the remaining binding was 100% (cell-free assay; competition with immobilised ligand; 1 µM).
`O=C(Nc1cnn(-c2csc(C(=O)NC3COC3)c2)c1)Nc1ccccc1Cl` has a remaining activity of 101% (enzyme activity; inhibitor; 5 µM).
With `Cc1cc(NC(=O)c2cccc3cc(-c4cccc5[nH]nc(N)c45)ccc23)ccc1F` the activity vs control was 109% (enzyme activity; inhibitor; 0.1 µM).
`CCCS(=O)(=O)Nc1ccc(F)c(C(=O)c2c[nH]c3ncc(-c4ccc(Cl)cc4)cc23)c1F` has an inhibition of < 10% (enzyme activity; inhibitor; 1 µM).
`COc1cc2c(Nc3ccc(Br)cc3F)ncnc2cc1OCC1CCN(C)CC1` gave a remaining signal of 101% (cell-free assay; 0.5 µM).
With `CN(c1ccnc(CNc2nc(Nc3ccc4c(c3)CC(=O)N4)ncc2C(F)(F)F)n1)S(C)(=O)=O` the remaining binding was 5.7% (cell-free assay; competition with immobilised ligand; 1 µM).
With `CNC(=O)c1cc(Oc2ccc(NC(=O)Nc3ccc(Cl)c(C(F)(F)F)c3)cc2)ccn1` the inhibition was 3% (enzyme activity; inhibitor; 0.3 µM).
`Nc1ncnc2occ(-c3ccc(NC(=O)Nc4cc(C(F)(F)F)ccc4F)cc3)c12` gave a remaining signal of 2.4% (cell-free assay; inhibitor; 20 µM).
The remaining activity of `Nc1nc(Nc2ccccc2)sc1C(=O)c1c(F)cccc1F` is reported as 37% (enzyme activity; inhibitor; 10 µM).
With `Cc1c(NC(=O)c2cc(C(N)=O)nc3cc(F)ccc23)c(C(F)(F)F)nn1Cc1ccc(C#N)cc1` the remaining binding was 95% (cell-free assay; competition with immobilised ligand; 1 µM).
The activity vs control of `c1nc2c(Nc3ccc4c(c3)OCCO4)nc(Nc3ccc4c(c3)OCCO4)nc2[nH]1` is reported as 2% (enzyme activity; inhibitor; 10 µM).
The remaining activity of `CC(C)(C)c1nc(-c2cccc(NS(=O)(=O)c3c(F)cccc3F)c2F)c(-c2ccnc(N)n2)s1` is reported as 111% (enzyme activity; inhibitor; radiometric; 1 µM).
`Nc1cnc(N2CCc3cc(S(=O)(=O)Nc4c(F)cc(Cl)cc4F)cc(N4CCCC4=O)c32)nc1` has a remaining binding of 100% (cell-free assay; competition with immobilised ligand; 1 µM).
With `CN(C)C1CCN(CC#Cc2nn(C3CCCC3)c3nc(NCc4ccccc4)ncc23)C1` (centres unmarked) the inhibition was 2% (enzyme activity; inhibitor; FRET; 0.1 µM).
The remaining signal of `N#CCCc1ccc2c(c1)-c1[nH]c3ccc([N+](=O)[O-])cc3c1CC(=O)N2` is reported as 58% (cell-free assay; 0.5 µM).
The activity vs control of `Cc1ccc(C(=O)NCc2ccsc2)cc1C#Cc1cn(C(C)C)c2ncnc(N)c12` is reported as 91% (enzyme activity; inhibitor; 1 µM).
`Cc1ccc(Nc2nccc(N(C)c3ccc4c(C)n(C)nc4c3)n2)cc1S(N)(=O)=O` has an inhibition of 21% (enzyme activity; inhibitor; 0.3 µM).
`CS(=O)(=O)Nc1cccc(-c2csc(NC(=O)CSc3nc4nccnc4c(=O)n3CCc3ccccc3)n2)c1` gave an inhibition of -1% (enzyme activity; inhibitor; 10 µM).
With `Oc1cccc(-c2nc(N3CCOCC3)c3oc4ncccc4c3n2)c1` the remaining activity was 69% (enzyme activity; inhibitor; 10 µM).
With `CC/C(=N\NC(=O)NCc1cccc(O)c1)c1ccc(O)c(C)c1O` the inhibition was 3.3% (enzyme activity; inhibitor; 0.1 µM).
`O=C(O)[C@H]1[C@H](Cn2nnc3ccccc3c2=O)CC[C@@H]1C(=O)c1ccc(OCCC2CCOCC2)cc1` gave a remaining binding of 76% (cell-free assay; competition with immobilised ligand; 1 µM).
For `FC(F)c1nc2ccccc2n1-c1nc(N2CCOCC2)nc(N2CCOCC2)n1`, the remaining activity was 85% (enzyme activity; inhibitor; 10 µM).
For `CN(c1ncccc1CNc1nc(Nc2ccc3c(c2)CC(=O)N3)ncc1C(F)(F)F)S(C)(=O)=O`, the inhibition was 91.7% (enzyme activity; inhibitor; 1 µM).
For `O=C1NC(=O)c2cc(Nc3ccc(F)cc3)c(Nc3ccc(F)cc3)cc21`, the remaining signal was 98.8% (cell-free assay; 0.5 µM).
`Cn1cc(Cl)c2c(Oc3c(F)cc(Nc4cc(Cl)nc(N)n4)cc3F)ccnc21` has a remaining binding of 100% (cell-free assay; competition with immobilised ligand; 0.1 µM).
For `COc1cc(Nc2cnc(C#N)c(O[C@H](C)CN(C)C)n2)ncc1-c1cnn(C)c1`, the remaining activity was 93% (enzyme activity; inhibitor; radiometric; 1 µM).
`COc1cc(Cl)c(C(=O)N[C@@H](CN[C@H]2CC[C@@H](N)CC2)Cc2ccc(C#N)cc2)cc1-c1ccc(CN[C@H](C)c2ccc(C)cc2)o1` has a remaining activity of 97% (enzyme activity; inhibitor; 1 µM).
With `Cc1nc(Cc2cccc(C(F)(F)F)c2)sc1-c1ccc(C(N)=O)nc1` the remaining binding was 100% (cell-free assay; competition with immobilised ligand; 1 µM).
`COc1cc2ncnc(Nc3ccc(Oc4ccccc4)c(C)c3C)c2cc1OC` gave an inhibition of 4% (enzyme activity; inhibitor; 1 µM).
The activity vs control of `FC(F)(F)Oc1cccc(-c2cnc3ccc(-c4ccncc4)nn23)c1` is reported as 72% (enzyme activity; inhibitor; radiometric; 5 µM).
`CS(=O)(=O)NCC[C@H](NC(=O)c1cncc2c1cnn2-c1ccc(F)cc1)c1ccnc(S(C)(=O)=O)c1` gave a remaining binding of 100% (cell-free assay; competition with immobilised ligand; 1 µM).
For `C=CC(=O)Nc1cc(Nc2nccc(Nc3cc(Cl)c(F)cc3C(C)(C)O)n2)c(OC)cc1N1CC[C@@H](N(C)C)C1`, the inhibition was 14% (enzyme activity; inhibitor; 1 µM).
